Source: ChEMBL document CHEMBL2176949 (J Med Chem, 2012)
pKi: −log10 of the molar value.

What was measured:
Format in all cases: cell-based
[1] = target: Neuronal acetylcholine receptor; alpha4/beta2 (Homo sapiens, UniProt P17787+P43681); assay: Displacement of [3H]nicotine from human alpha4beta2 nAChR expressed in human SH-EP1 cells
Summary of the method: (§1)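 Binding to membranes from the cell lines: homogenised in PBS pH 7.4, spun at 40000g for 20 min at 4 °C, then incubated 2 h on ice in PBS with competitor (0.001 nM to 100 μM) and radioligand. Filters washed in ice-cold PBS and counted by scintillation. IC50 from nonlinear regression; Ki by Cheng-Prusoff. Minimum of three assays, ± SEM.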

[2] = target: Neuronal acetylcholine receptor subunit alpha-7 (Homo sapiens, UniProt P36544); assay: Displacement of [3H]epibatidine from human alpha7 nAChR expressed in human HEK/RIC3 cells; summary of the method: as §1
[3] = target: Neuronal acetylcholine receptor; alpha3/beta4 (Homo sapiens, UniProt P30926+P32297); assay: Displacement of [3H]epibatidine from human alpha3beta4 nAChR expressed in human SH-SY5Y cells; summary of the method: as §1
Chain of Neuronal acetylcholine receptor; alpha3/beta4 (P30926 whole entry): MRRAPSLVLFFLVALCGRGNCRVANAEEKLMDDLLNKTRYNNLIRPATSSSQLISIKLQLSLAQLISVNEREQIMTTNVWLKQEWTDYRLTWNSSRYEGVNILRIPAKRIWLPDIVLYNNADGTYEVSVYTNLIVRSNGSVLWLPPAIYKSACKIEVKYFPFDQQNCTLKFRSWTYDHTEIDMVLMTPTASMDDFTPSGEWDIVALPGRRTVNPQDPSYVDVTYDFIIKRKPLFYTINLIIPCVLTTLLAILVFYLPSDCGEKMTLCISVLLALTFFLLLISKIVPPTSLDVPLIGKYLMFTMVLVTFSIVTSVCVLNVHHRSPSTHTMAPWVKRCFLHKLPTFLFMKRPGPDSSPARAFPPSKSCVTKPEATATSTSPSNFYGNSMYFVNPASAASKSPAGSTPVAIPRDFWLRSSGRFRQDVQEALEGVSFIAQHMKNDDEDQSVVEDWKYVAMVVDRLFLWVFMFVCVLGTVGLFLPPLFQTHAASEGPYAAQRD
Chain of Neuronal acetylcholine receptor; alpha3/beta4 (P32297 whole entry): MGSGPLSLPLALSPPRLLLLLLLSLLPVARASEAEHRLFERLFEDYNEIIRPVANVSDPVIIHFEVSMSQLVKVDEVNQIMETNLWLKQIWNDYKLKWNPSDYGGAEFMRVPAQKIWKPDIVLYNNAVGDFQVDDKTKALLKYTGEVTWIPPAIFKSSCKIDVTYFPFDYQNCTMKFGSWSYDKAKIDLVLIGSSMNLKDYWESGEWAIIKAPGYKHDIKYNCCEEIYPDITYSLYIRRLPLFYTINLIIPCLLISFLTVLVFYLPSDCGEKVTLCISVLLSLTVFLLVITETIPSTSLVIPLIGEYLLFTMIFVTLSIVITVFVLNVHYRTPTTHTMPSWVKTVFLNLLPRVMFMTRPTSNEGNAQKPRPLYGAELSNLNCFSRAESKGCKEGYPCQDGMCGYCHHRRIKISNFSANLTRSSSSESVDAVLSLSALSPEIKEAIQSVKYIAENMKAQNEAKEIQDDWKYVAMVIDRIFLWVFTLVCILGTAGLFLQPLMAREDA

Chain of Neuronal acetylcholine receptor subunit alpha-7 (P36544 whole entry): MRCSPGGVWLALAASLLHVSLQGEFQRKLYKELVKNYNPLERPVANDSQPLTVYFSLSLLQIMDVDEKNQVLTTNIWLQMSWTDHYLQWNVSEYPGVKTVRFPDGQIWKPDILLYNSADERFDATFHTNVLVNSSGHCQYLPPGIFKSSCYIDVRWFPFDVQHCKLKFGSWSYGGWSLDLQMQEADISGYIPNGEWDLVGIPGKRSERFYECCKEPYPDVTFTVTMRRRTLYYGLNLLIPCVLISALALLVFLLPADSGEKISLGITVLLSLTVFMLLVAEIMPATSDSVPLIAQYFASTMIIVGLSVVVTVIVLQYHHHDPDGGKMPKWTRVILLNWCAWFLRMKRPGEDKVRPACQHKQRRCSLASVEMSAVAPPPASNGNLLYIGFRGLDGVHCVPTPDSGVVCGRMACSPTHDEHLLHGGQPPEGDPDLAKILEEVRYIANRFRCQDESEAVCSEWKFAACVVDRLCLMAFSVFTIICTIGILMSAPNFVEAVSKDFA
Chain of Neuronal acetylcholine receptor; alpha4/beta2 (P17787 whole entry): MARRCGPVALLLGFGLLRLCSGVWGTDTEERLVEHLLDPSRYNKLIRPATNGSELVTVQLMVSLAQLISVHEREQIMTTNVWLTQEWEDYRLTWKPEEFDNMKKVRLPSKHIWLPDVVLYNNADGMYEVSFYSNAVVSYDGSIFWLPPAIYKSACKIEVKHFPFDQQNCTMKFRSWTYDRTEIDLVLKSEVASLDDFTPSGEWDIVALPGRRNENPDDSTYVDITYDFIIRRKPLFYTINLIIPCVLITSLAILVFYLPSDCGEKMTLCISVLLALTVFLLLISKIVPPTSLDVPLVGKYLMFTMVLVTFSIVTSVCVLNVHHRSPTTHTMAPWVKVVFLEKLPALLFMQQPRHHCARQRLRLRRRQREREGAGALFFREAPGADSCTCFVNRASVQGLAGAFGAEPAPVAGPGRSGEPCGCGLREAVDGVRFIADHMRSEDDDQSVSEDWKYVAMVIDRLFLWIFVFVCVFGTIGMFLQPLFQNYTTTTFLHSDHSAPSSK
Chain of Neuronal acetylcholine receptor; alpha4/beta2 (P43681 whole entry): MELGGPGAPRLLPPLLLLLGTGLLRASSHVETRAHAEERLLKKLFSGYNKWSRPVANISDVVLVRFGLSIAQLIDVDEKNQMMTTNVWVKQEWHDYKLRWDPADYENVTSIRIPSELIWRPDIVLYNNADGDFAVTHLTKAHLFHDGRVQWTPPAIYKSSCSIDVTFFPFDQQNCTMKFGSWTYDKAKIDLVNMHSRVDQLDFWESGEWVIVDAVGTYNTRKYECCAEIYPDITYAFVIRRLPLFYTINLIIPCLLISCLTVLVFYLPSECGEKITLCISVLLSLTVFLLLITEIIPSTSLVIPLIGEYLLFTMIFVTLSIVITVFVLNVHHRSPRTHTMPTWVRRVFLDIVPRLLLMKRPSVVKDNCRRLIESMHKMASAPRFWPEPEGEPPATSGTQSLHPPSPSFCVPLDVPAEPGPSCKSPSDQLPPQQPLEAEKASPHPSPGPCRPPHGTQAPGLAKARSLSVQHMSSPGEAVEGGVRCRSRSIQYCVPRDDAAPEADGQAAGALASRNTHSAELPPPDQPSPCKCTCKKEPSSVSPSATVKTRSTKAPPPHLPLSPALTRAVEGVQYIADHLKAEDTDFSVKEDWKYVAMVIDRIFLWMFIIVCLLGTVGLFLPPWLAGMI

**Q.** What does the source list for `Fc1cncc(C2=CC3CNCC(C2)C3)c1` (stereo not drawn)?
**A.** pKi [1]: 9.52; pKi [2]: 8.44; pKi [3]: 7.41

**Q.** With `CN1CC2C=C(c3cnccc3C#N)CC(C2)C1` (stereo not drawn) as the compound, how does the pKi [1] read?
**A.** 5.47

**Q.** What about the pKi [2] of the same compound?
**A.** 5.31

**Q.** How did the pKi [1] turn out when `COc1cc(C2=CC3CC(C2)CN(C)C3)cnc1Cl` (stereo not drawn) was run?
**A.** 8.36

**Q.** What about the pKi [2] of the same compound?
**A.** 5.12

**Q.** And the pKi [3]?
**A.** 5.84

**Q.** `COc1ccc(Oc2cncc(C3=CC4CNCC(C3)C4)c2)cc1` (stereo not drawn) was tested. Which pKi [1] did it give?
**A.** 8.85

**Q.** What about the pKi [2] of the same compound?
**A.** 7.64

**Q.** And the pKi [3]?
**A.** 7.57

**Q.** With `CN1CC2C=C(c3cnccc3Cl)CC(C2)C1` (stereo not drawn) as the compound, how does the pKi [1] read?
**A.** 5.94

**Q.** What about the pKi [2] of the same compound?
**A.** 5.85

**Q.** And the pKi [3]?
**A.** 5.14

**Q.** What does the source list for `C1=C(c2cncc(OCc3ccccc3)c2)CC2CNCC1C2` (stereo not drawn)?
**A.** pKi [1]: 9.15; pKi [2]: 7.36; pKi [3]: 7.36

**Q.** `Clc1cccc(Oc2cncc(C3=CC4CNCC(C3)C4)c2)c1` (stereo not drawn) was tested. Which pKi [1] did it give?
**A.** 9.00

**Q.** What about the pKi [2] of the same compound?
**A.** 7.89

**Q.** And the pKi [3]?
**A.** 7.66

**Q.** What does the source list for `C1=C(c2ccncc2)CC2CNCC1C2` (stereo not drawn)?
**A.** pKi [1]: 7.25; pKi [2]: < 5.00; pKi [3]: 6.34

**Q.** With `C1=C(c2cnccn2)CC2CNCC1C2` (stereo not drawn) as the compound, how does the pKi [1] read?
**A.** 8.96

**Q.** And the pKi [2]?
**A.** 6.55

**Q.** And the pKi [3]?
**A.** 6.08

**Q.** With `Clc1ccccc1Oc1cncc(C2=CC3CNCC(C2)C3)c1` (stereo not drawn) as the compound, how does the pKi [1] read?
**A.** 9.05

**Q.** And the pKi [2]?
**A.** 7.41

**Q.** What about the pKi [3] of the same compound?
**A.** 7.59

**Q.** How did the pKi [1] turn out when `N#Cc1cncc(C2=CC3CNCC(C2)C3)c1` (stereo not drawn) was run?
**A.** 9.22

**Q.** What about the pKi [2] of the same compound?
**A.** 6.80

**Q.** And the pKi [3]?
**A.** 7.33

**Q.** What does the source list for `FC(F)(F)c1cncc(C2=CC3CNCC(C2)C3)c1` (stereo not drawn)?
**A.** pKi [1]: 9.15; pKi [2]: 6.19; pKi [3]: 7.10

**Q.** `C1=C(c2cccnc2)CC2CNCC1C2` (racemic) was tested. Which pKi [1] did it give?
**A.** 9.70

**Q.** What about the pKi [2] of the same compound?
**A.** 8.40

**Q.** What about the pKi [3] of the same compound?
**A.** 7.92

**Q.** What does the source list for `CN1CC2C=C(c3cncc(F)c3)CC(C2)C1` (stereo not drawn)?
**A.** pKi [1]: 7.89; pKi [2]: 6.00; pKi [3]: 5.79

**Q.** How did the pKi [1] turn out when `Clc1ccc(Oc2cncc(C3=CC4CNCC(C3)C4)c2)cc1` (stereo not drawn) was run?
**A.** 8.72

**Q.** And the pKi [2]?
**A.** 7.64

**Q.** What about the pKi [3] of the same compound?
**A.** 7.40

**Q.** With `CN1CC2C=C(c3cncc(Cl)c3)CC(C2)C1` (stereo not drawn) as the compound, how does the pKi [1] read?
**A.** 8.02

**Q.** And the pKi [2]?
**A.** 5.10

**Q.** What about the pKi [3] of the same compound?
**A.** 5.74

**Q.** `c1cncc(N2CC3CNCC(C3)C2)c1` was tested. Which pKi [1] did it give?
**A.** 10.00

**Q.** What about the pKi [2] of the same compound?
**A.** 8.80

**Q.** What about the pKi [3] of the same compound?
**A.** 8.18

**Q.** Which results are given for `CN1CC2C=C(c3ccc(Cl)nc3)CC(C2)C1` (stereo not drawn)?
**A.** pKi [1]: 7.66; pKi [2]: 5.19; pKi [3]: 6.01

**Q.** `CNCC/C=C/c1cccnc1` [RIVANICLINE] was tested. Which pKi [1] did it give?
**A.** 7.59

**Q.** What about the pKi [2] of the same compound?
**A.** 5.10

**Q.** What about the pKi [3] of the same compound?
**A.** 5.27

**Q.** `CN1CC2C=C(c3cncc(OCc4ccccc4)c3)CC(C2)C1` (stereo not drawn) was tested. Which pKi [1] did it give?
**A.** 8.77

**Q.** What about the pKi [2] of the same compound?
**A.** 5.34

**Q.** And the pKi [3]?
**A.** 6.15

**Q.** How did the pKi [1] turn out when `Clc1cncc(C2=CC3CNCC(C2)C3)c1` (stereo not drawn) was run?
**A.** 9.40

**Q.** What about the pKi [2] of the same compound?
**A.** 7.82

**Q.** And the pKi [3]?
**A.** 7.40

**Q.** Which results are given for `C1=C(c2ccc3nccnc3c2)CC2CNCC1C2` (stereo not drawn)?
**A.** pKi [1]: 7.07; pKi [2]: < 5.00; pKi [3]: 5.24

**Q.** `CN1CC2C=C(c3cncc(C#N)c3)CC(C2)C1` (stereo not drawn) was tested. Which pKi [1] did it give?
**A.** 7.62

**Q.** And the pKi [2]?
**A.** < 5.00

**Q.** And the pKi [3]?
**A.** 5.35

**Q.** `Fc1ccc(Oc2cncc(C3=CC4CNCC(C3)C4)c2)cc1` (stereo not drawn) was tested. Which pKi [1] did it give?
**A.** 9.22

**Q.** What about the pKi [2] of the same compound?
**A.** 8.14

**Q.** And the pKi [3]?
**A.** 7.51

**Q.** With `COc1ccccc1Oc1cncc(C2=CC3CNCC(C2)C3)c1` (stereo not drawn) as the compound, how does the pKi [1] read?
**A.** 9.00

**Q.** And the pKi [2]?
**A.** 7.52

**Q.** What about the pKi [3] of the same compound?
**A.** 7.25

**Q.** Which results are given for `COc1ccc(C2=CC3CNCC(C2)C3)cn1` (stereo not drawn)?
**A.** pKi [1]: 9.40; pKi [2]: 5.73; pKi [3]: 6.48

**Q.** With `COc1cccc(Oc2cncc(C3=CC4CNCC(C3)C4)c2)c1` (stereo not drawn) as the compound, how does the pKi [1] read?
**A.** 9.05

**Q.** And the pKi [2]?
**A.** 7.89

**Q.** What about the pKi [3] of the same compound?
**A.** 7.82

**Q.** `COc1cc(C2=CC3CNCC(C2)C3)cnc1Cl` (stereo not drawn) was tested. Which pKi [1] did it give?
**A.** 9.40

**Q.** What about the pKi [2] of the same compound?
**A.** 6.95

**Q.** And the pKi [3]?
**A.** 8.15
